Experimental data as given in ChEMBL document CHEMBL2321850, “Fragment-based discovery of 8-hydroxyquinoline inhibitors of the HIV-1 integrase-lens epithelium-derived growth factor/p75 (IN-LEDGF/p75) interaction” (J Med Chem, 2013).

Legend:
[1] = test system: Human immunodeficiency virus 1; experiment: Inhibition of HIV-1 FLAG-6x-His-tagged integrase interaction to FLAG-tagged LEDGF/p75 at 10 uM preincubated for 30 mins prior to LEDGF/p75 addition measured after 60 mins by quenching assay
[2] = target: T1, Human immunodeficiency virus type 1 integrase (Human immunodeficiency virus 1, UniProt Q7ZJM1); experiment: Inhibition of HIV-1 integrase strand transfer activity
T1 sequence (Q7ZJM1 whole entry): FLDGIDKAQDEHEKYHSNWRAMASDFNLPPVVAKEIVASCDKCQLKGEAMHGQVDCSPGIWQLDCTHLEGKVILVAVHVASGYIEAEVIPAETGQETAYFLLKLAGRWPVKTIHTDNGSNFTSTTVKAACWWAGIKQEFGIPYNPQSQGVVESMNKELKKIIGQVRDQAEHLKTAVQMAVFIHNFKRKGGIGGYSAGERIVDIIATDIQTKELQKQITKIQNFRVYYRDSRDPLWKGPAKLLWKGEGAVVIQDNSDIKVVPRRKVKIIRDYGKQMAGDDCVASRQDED

[3] = target: T1, Human immunodeficiency virus type 1 integrase; experiment: Inhibition of HIV-1 integrase 3'-processing activity
[4] = test system: LNCaP; experiment: Cytotoxicity against human LNCAP cells assessed as inhibition of cell proliferation after 72 hrs by MTT assay; assay type: cell-based
[5] = Inhibition of HIV-1 His6-tagged integrase interaction to FLAG-tagged LEDGF/p75 preincubated for 30 mins prior to LEDGF/p75 addition measured after 60 mins by alphascreen assay; parameters: species or system Human immunodeficiency virus 1
Outline: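 His6-tagged IN (300 nM final) preincubated with compound (20 µM final) 30 min at 4 °C, then FLAG-LEDGF/p75 (300 nM final) added for 60 min at 4 °C; Ni-chelate donor and anti-FLAG acceptor beads (20 µg/mL each) added, 1 h at 30 °C, light-protected; acceptor-bead emission read.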

[6] = test system: MT4; experiment: Cytotoxicity against human MT4 cells assessed as cell viability after 72 hrs by MTT assay; assay type: cell-based; settings: mt4, 72 h
Outline: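 MT-4 cells exposed to fivefold serial dilutions of compound run in parallel with the antiviral MTT cytopathic-effect assay; CC50 taken as the concentration killing 50% of MT-4 cells.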

[7] = test system: Human immunodeficiency virus; experiment: Antiviral activity against HIV infected human MT4 cells assessed as decrease of virus-induced cytopathic effect after 72 hrs by MTT assay; assay type: functional, organism-based; settings: Human immunodeficiency virus 1, MT4, 72 h
Outline: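 MT-4 cells infected with 100 to 300 CCID50 of HIV (CCID50 from virus-stock titration on MT-4) in presence of fivefold serial compound dilutions; protection from viral cytopathic effect read by MTT; EC50 = concentration giving 50% protection. CC50 in MT-4 cells measured in parallel.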

[8] = Selectivity index, ratio of CC50 for human MT4 cells to EC50 for HIV infected human MT4 cells; assay type: toxicity, cell-based; settings: MT4 cells (CC50) and HIV-infected MT4 cells (EC50)
Outline: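 MT-4 cells infected with 100 to 300 CCID50 of HIV in the presence of fivefold serial compound dilutions. Protection against virus-induced cytopathic effect was read by MTT to give EC50. CC50 came from parallel MTT viability testing of uninfected MT-4 cells. Selectivity index was calculated as CC50/EC50.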

[9] = Cytotoxicity against human LNCAP cells assessed as growth inhibition at 10 uM after 72 hrs by MTT assay; assay type: cell-based; settings: read-out: Activity

| Structure (SMILES) | inhibition [1] [%] | IC50 [2] [µM] | IC50 [3] [µM] | CC50 [4] [µM] | IC50 [5] [µM] | CC50 [6] [µM] | EC50 [7] [µM] | selectivity ratio [8] | inhibition at 72 h, 10 µM [9] [%] |
| --- | --- | --- | --- | --- | --- | --- | --- | --- | --- |
| Oc1ccc(Cc2ccc(O)c3ncccc23)c2cccnc12 | < 50 | > 20 | > 20 | 0.1 | 2 |  |  |  |  |
| CN1CCN(Cc2ccc(O)c3ncccc23)CC1 | < 50 | > 20 | > 20 | > 10 | 0.8 | 35 | > 35 |  |  |
| Oc1ccc(CN2CCCCC2)c2cccnc12 | < 50 | > 20 | > 20 | > 10 | 0.4 | 9 | > 9 |  |  |
| Cc1ccc(NCc2ccc(O)c3ncccc23)cc1C | < 50 | > 20 | > 20 | > 10 | 4.6 | 33.5 | 17.9 | 2 |  |
| Oc1c(Cl)cc(Cl)c2cccnc12 [CHLOROXINE] | < 50 | > 20 | > 20 | 2.5 | 4.3 |  |  |  |  |
| Cc1ccccc1NCc1ccc(O)c2ncccc12 | < 50 | > 20 | > 20 | > 10 | 1.4 | 9 | > 9 |  | 0 |
| Cc1cccnc1NCc1ccc(O)c2ncccc12 | < 50 | > 20 | > 20 | > 10 | 3.5 | 11 | > 11 |  |  |
| CC(=O)NC(c1ccccc1)c1cc(Cl)c2cccnc2c1O (configuration not stated) | < 50 | > 20 | > 20 | 0.74 | 3 |  |  |  |  |
| COc1cccc(NCc2ccc(O)c3ncccc23)c1 | < 50 | > 20 | > 20 | 5 | 3.2 |  |  |  |  |
| CCOC(=O)N1CCN(Cc2ccc(O)c3ncccc23)CC1 | < 50 | > 20 | > 20 | > 10 | 1.5 | 9 | > 9 |  |  |
| Cc1ccc(S(=O)(=O)NC(=O)Oc2cccc3cccnc23)cc1 | < 50 | > 20 | > 20 | > 10 | 1.7 | 2 | > 2 |  | 13 |
| O=C(CC(Sc1cccc2cccnc12)c1ccc(OC(F)F)cc1)c1ccco1 (configuration not stated) | < 50 | > 20 | > 20 | 0.8 | 3 | 2 | > 2 |  | 73 |
| CCC(=O)NC(c1ccccc1OC)c1ccc2cccnc2c1O (configuration not stated) | < 50 | > 20 | > 20 | 0.58 | 2 |  |  |  |  |
| Oc1ccc(CN2CCN(Cc3ccccc3)CC2)c2cccnc12 | < 50 | > 20 | > 20 | > 10 | 2.2 | 11 | > 11 |  |  |
| COc1cccc(C(NC(C)=O)c2ccc3cccnc3c2O)c1 (configuration not stated) | < 50 | > 20 | > 20 | 0.58 | 2 |  |  |  |  |
| Cc1cccc(NCc2ccc(O)c3ncccc23)c1 | < 50 | > 20 | > 20 | > 10 | 4 | 9 | > 9 |  |  |
| CCOC(=O)C1CCN(Cc2ccc(O)c3ncccc23)CC1 | < 50 | > 20 | > 20 | > 10 | 2.2 |  |  |  |  |
| Oc1ccc(CN2CCN(c3ccccc3)CC2)c2cccnc12 | < 50 | > 20 | > 20 | 5 | 2.1 |  |  |  |  |
| CCOC(=O)C1CCCN(Cc2ccc(O)c3ncccc23)C1 (configuration not stated) | < 50 | > 20 | > 20 | > 10 | 2 | 9 | > 9 |  |  |
| Oc1ccccc1C(Nc1nccs1)c1ccc2cccnc2c1O (configuration not stated) | < 50 | > 20 | > 20 | 2.4 | 4.7 |  |  |  |  |
| Cc1cccc(NCc2ccc(O)c3ncccc23)c1C | < 50 | > 20 | > 20 | > 10 | 3 | 13 | > 13 |  |  |

| Structure (SMILES) | inhibition [1] [%] | IC50 [2] [µM] | IC50 [3] [µM] | CC50 [4] [µM] | IC50 [5] [µM] | CC50 [6] [µM] | EC50 [7] [µM] | selectivity ratio [8] | inhibition at 72 h, 10 µM [9] [%] |
| --- | --- | --- | --- | --- | --- | --- | --- | --- | --- |
| CCCC(=O)NC(c1ccccc1)c1ccc2cccnc2c1O (configuration not stated) | < 50 | > 20 | > 20 | 0.68 | 1.4 |  |  |  |  |
| O=C(CC(Sc1cccc2cccnc12)c1ccc(F)cc1)c1cccs1 (configuration not stated) | < 50 | > 20 | > 20 | > 10 | 3 |  |  |  | 21 |
| CCC(=O)NC(c1cccs1)c1cc([N+](=O)[O-])c2cccnc2c1O (configuration not stated) | < 50 | > 20 | > 20 | 5 | 3.5 |  |  |  |  |
| CCOCc1ccc(O)c2ncccc12 | < 50 | > 20 | > 20 | 2 | 2.4 |  |  |  |  |
| CC(=O)NC(c1ccc(N(C)C)cc1)c1cc(Cl)c2cccnc2c1O (configuration not stated) | < 50 | > 20 | > 20 | 0.62 | 4 |  |  |  |  |
| CCC(=O)NC(c1ccc(OC)cc1)c1cc([N+](=O)[O-])c2cccnc2c1O (configuration not stated) | < 50 | > 20 | > 20 | > 10 | 2.6 | 10 | > 10 |  |  |
| Oc1ccc(Cl)c2cccnc12 [CLOXYQUIN] | < 50 | > 20 | > 20 | 5 | 3.6 |  |  |  |  |
| Oc1ccc(CNc2ccccc2Cl)c2cccnc12 | < 50 | > 20 | > 20 | > 10 | 4.8 | 34 | > 34 |  |  |
| CCN1CCN(Cc2ccc(O)c3ncccc23)CC1 | < 50 | > 20 | > 20 | > 10 | 1.2 | 42 | > 42 |  |  |
| CCC(=O)NC(c1ccco1)c1cc(Cl)c2cccnc2c1O (configuration not stated) | < 50 | > 20 | > 20 | 0.72 | 4 |  |  |  |  |
| COc1ccc(C(NC(C)=O)c2cc([N+](=O)[O-])c3cccnc3c2O)cc1OC (configuration not stated) | < 50 | > 20 | > 20 | > 10 | 3.9 | 42 | > 42 |  |  |
| Cc1cccc(NCc2ccc(O)c3ncccc23)n1 | < 50 | > 20 | > 20 | > 10 | 2.8 | 2 | > 2 |  |  |
| CCCC(=O)NC(c1ccc(OC)cc1)c1ccc2cccnc2c1O (configuration not stated) | < 50 | > 20 | > 20 | 0.62 | 4 |  |  |  |  |
| Oc1ccc(CN2CCN(c3ccccn3)CC2)c2cccnc12 | < 50 | > 20 | > 20 | > 10 | 1.9 | 9 | > 9 |  |  |
| Oc1ccc(CNc2cccc(C(F)(F)F)c2)c2cccnc12 | < 50 | > 20 | > 20 | > 10 | 2.9 | 10 | > 10 |  |  |
| CCC(=O)NC(c1ccc(OC)c(OC)c1)c1cc(Cl)c2cccnc2c1O (configuration not stated) | < 50 | > 20 | > 20 | 3 | 4 |  |  |  |  |
| Cc1ccc(NCc2ccc(O)c3ncccc23)cc1 | < 50 | > 20 | > 20 | > 10 | 3.3 | 36.5 | 15.4 | 2 |  |
| CCOc1ccc(NCc2ccc(O)c3ncccc23)cc1 | < 50 | > 20 | > 20 | > 10 | 4 | 11 | > 11 |  |  |
| Oc1ccc(CNc2ccc(C(F)(F)F)cc2)c2cccnc12 | < 50 | > 20 | > 20 | > 10 | 2.1 | 9 | > 9 |  |  |
| Oc1ccc(CNc2ccccc2F)c2cccnc12 | < 50 | > 20 | > 20 | > 10 | 3.7 | 9 | > 9 |  |  |
